Consider 7 compounds from PMC7678623 (Angewandte Chemie (International ed. in English), 2019).

What all share (assay type): cell-based
Assay [1] deals with CDK4/6. Put plainly: Immunoblot for CDK4/6 degradation in Jurkat cells. To be noted: WT Jurkat cells, 4h, Figure 3. The procedure, abridged: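 Jurkat cells, which express both CDK4 and CDK6, were treated for 4h with test compound at 1 µM. The test compounds were degraders built on each of three CDK4/6 inhibitor scaffolds. CDK4 and CDK6 protein levels were then assessed by immunoblot.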
(In western blotting, separated proteins are transferred to a membrane and probed.)

Assay [2] has as its system IKZF1/3. Put plainly: Immunoblot for IKZF1/3 degradation in Jurkat cells. To be noted: 4h, Figure 3.
Assay [3] has as its system Molt4 cells. Put plainly: Multiplexed MS-based quantitative proteomics. To be noted: 250 nM, 5h.
The test system of assay [4] is CDK4/6, IKZF1/3, phosphorylated Rb. Put plainly: Immunoblots in Granta-519 cells. The settings on record: 1 µM, 1d.
In assay [5] the test system is wildtype and Crbn−/− Jurkat cells. Put plainly: Cell cycle profile by propidium iodide staining of DNA content. The settings on record: 100 nM, 24h. In a few lines: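 Wildtype and Crbn−/− Jurkat cells were exposed to 100 nM test compound for 24h, alongside a parent CDK4/6 inhibitor and an imide CRBN ligand as comparators. Cells were stained with propidium iodide for DNA content, and cell cycle distribution was read from fluorescence histograms and then quantitated.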

On to `CN(C)C(=O)c1cc2cnc(Nc3ccc(N4CCN(CCCCNC(=O)CNc5cccc6c5C(=O)N(C5CCC(=O)NC5=O)C6=O)CC4)cn3)nc2n1C1CCCC1` (centres unmarked) [BSJ-01–187], for which the “CDK4 and CDK6 degradation selectivity (immunoblot)” value in assay [1] is recorded as “selectively degraded CDK4”. For the same compound, in assay [2], the “IKZF1/3 degradation (immunoblot)” value is given as “induced degradation of IKZF1/3”.

As for `CC(=O)c1c(C)c2cnc(Nc3ccc(N4CCN(CCOCCOCCOCCNC(=O)COc5cccc6c5C(=O)N(C5CCC(=O)NC5=O)C6=O)CC4)cn3)nc2n(C2CCCC2)c1=O` (centres unmarked) [BSJ-03–123], the “CDK4 and CDK6 degradation selectivity (immunoblot)” value in assay [1] is listed as “selective CDK6 degrader”. Further, the proteome-wide degradation selectivity result in assay [3] was “loss of CDK6, but not CDK4 or IKZF1/3”. In addition, in assay [2], the “IKZF1/3 degradation (immunoblot)” value is “none of which induced IKZF1/3 degradation”.

Take `CC(=O)c1c(C)c2cnc(Nc3ccc(N4CCN(CCCCNC(=O)COc5cccc6c5C(=O)N(C5CCC(=O)NC5=O)C6=O)CC4)cn3)nc2n(C2CCCC2)c1=O` (centres unmarked) [BSJ-03–204]: in assay [4], the “CDK4/6 and IKZF1/3 protein loss (immunoblot)” value is on record as “only resulted in degradation of CDK4/6”. Besides, the “CDK4 and CDK6 degradation selectivity (immunoblot)” value in assay [1] is listed as “dual CDK4/6 degrader”. Besides, the proteome-wide degradation selectivity entry in assay [3] is recorded as “selective for CDK4/6 degradation”. For the same compound, the “IKZF1/3 degradation (immunoblot)” value in assay [2] was “none of which induced IKZF1/3 degradation”.

For the compound `CN(C)C(=O)c1cc2cnc(Nc3ccc(N4CCN(CCCCNC(=O)COc5cccc6c5C(=O)N(C5CCC(=O)NC5=O)C6=O)CC4)cn3)nc2n1C1CCCC1` (centres unmarked) [BSJ-04–132], the “CDK4 and CDK6 degradation selectivity (immunoblot)” value in assay [1] is “selective CDK4 degrader”. For the same compound, in assay [3], the CDK4 abundance change is given as ~ 1.9 fold change; the proteome-wide degradation selectivity result was “its level was reduced to a greater extent than those of CDK6, IKZF1 and IKZF3”. Besides, the “IKZF1/3 degradation (immunoblot)” value in assay [2] was “none of which induced IKZF1/3 degradation”.

With `CC(=O)c1c(C)c2cnc(Nc3ccc(N4CCN(CC(=O)NCCOCCOCCOCCNc5cccc6c5C(=O)N(C5CCC(=O)NC5=O)C6=O)CC4)cn3)nc2n(C2CCCC2)c1=O` (centres unmarked) [YKL-06–102], the “CDK4 and CDK6 degradation selectivity (immunoblot)” value in assay [1] is reported as “induced selective degradation of CDK6”. Besides, the “IKZF1/3 degradation (immunoblot)” value in assay [2] is given as “induced degradation of IKZF1/3”.

For `Nc1cccc2c1CN(C1CCC(=O)NC1=O)C2=O` (centres unmarked) [lenalidomide], the “cell cycle effect (G1 arrest)” value in assay [5] (Crbn−/− Jurkat cells) and in assay [5] (wildtype Jurkat cells) was “had no effect” each time.

On to `CC(=O)c1c(C)c2cnc(Nc3ccc(N4CCNCC4)cn3)nc2n(C2CCCC2)c1=O` [palbociclib], for which the “levels of phosphorylated Rb (immunoblot)” value in assay [4] is reported as “reduced levels of phosphorylated Rb”. Further, the “cell cycle effect (G1 arrest)” value in assay [5] (Crbn−/− Jurkat cells) and in assay [5] (wildtype Jurkat cells) was “induced profound G1 arrest in both cell lines” each time.
